Test results from ChEMBL document CHEMBL1153946, “Oxadiazole-diarylpyrazole 4-carboxamides as cannabinoid CB1 receptor ligands” (Bioorg Med Chem Lett, 2009).

Legend:
Cannabinoid receptor 1 = Cannabinoid receptor 1 (Rattus norvegicus, UniProt P20272); experiment: Displacement of [3H]CP-55940 from cannabinoid CB1 receptor in Sprague-Dawley rat cerebellar membrane by liquid scintillation spectrometry; set-up: species or system Cerebellum
How it was run: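 Membranes from cerebella of male Sprague-Dawley rats (200–300 g), homogenized in TME (50 mM Tris-HCl, 1 mM EDTA, 3 mM MgCl₂, pH 7.4), spun 48,000g 30 min at 4 °C, resuspended, stored at −70 °C. Incubated 1 h at 30 °C with radioligand in TME plus 0.5% fatty-acid-free BSA. Filtered on PEI-soaked GF/B and washed; IC50 by nonlinear regression.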

Cannabinoid receptor 2 = Cannabinoid receptor 2 (Homo sapiens, UniProt P34972); experiment: Displacement of [3H]WIN-55212-2 from human recombinant cannabinoid CB2 receptor expressed in CHOK1 cells by liquid scintillation spectrometry; assay type: cell-based, CHO-K1
Chain of Cannabinoid receptor 2 (P34972 whole entry): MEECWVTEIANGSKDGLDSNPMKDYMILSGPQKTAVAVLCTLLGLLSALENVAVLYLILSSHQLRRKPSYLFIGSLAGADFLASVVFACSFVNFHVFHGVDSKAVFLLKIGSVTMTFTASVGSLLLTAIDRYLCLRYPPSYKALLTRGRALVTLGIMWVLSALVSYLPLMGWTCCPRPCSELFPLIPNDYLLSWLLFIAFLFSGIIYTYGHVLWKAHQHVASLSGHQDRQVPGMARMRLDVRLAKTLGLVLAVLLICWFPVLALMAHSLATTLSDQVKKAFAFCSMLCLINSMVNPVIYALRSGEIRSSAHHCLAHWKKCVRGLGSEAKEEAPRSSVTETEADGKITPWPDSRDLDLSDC
How it was run: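 CHO K-1 cells transfected with human CB2; membranes prepared as for brain tissue. Competition with 3 nM [3H]WIN55,212-2 in TME buffer (pH 7.4) with 0.5% fatty-acid-free BSA, 1 h at 30 °C. Filtered on 0.1% PEI-soaked GF/B, washed five times with ice-cold buffer plus 0.1% BSA, and counted by scintillation. IC50 by nonlinear regression.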

CHO-K1 = experiment: Selectivity ratio of IC50 for human recombinant cannabinoid CB2 receptor expressed in CHOK1 cells to IC50 for cannabinoid CB1 receptor in Sprague-Dawley rat cerebellar membrane

Chain of Cannabinoid receptor 1 (P20272 whole entry): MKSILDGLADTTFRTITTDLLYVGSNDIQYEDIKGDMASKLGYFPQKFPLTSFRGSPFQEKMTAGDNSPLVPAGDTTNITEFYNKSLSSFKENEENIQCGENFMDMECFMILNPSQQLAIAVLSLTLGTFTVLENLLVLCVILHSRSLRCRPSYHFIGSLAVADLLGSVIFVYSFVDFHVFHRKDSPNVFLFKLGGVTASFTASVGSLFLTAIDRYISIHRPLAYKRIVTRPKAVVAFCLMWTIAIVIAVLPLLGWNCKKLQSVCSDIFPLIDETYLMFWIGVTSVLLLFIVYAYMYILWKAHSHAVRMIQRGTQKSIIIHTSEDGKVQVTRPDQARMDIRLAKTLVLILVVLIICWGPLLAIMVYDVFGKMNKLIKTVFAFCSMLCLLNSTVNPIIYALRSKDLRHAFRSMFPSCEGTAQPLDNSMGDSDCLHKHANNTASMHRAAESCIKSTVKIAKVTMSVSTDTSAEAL

Row | IC50 (Cannabinoid receptor 1) [nM] | IC50 (Cannabinoid receptor 2) [nM] | SMILES | Ratio IC50 (CHO-K1)
1 | 11.5 | – | CCN(C)C(=O)c1c(-c2nnc(C(C)(C)C)o2)nn(-c2ccc(Cl)cc2Cl)c1-c1ccc(Cl)cc1 | –
2 | 62.1 | – | CCN(CC)C(=O)c1c(-c2nnc(C(C)(C)C)o2)nn(-c2ccc(Cl)cc2Cl)c1-c1ccc(Cl)cc1 | –
3 | 9.31 | – | CC(C)NC(=O)c1c(-c2nnc(C(C)(C)C)o2)nn(-c2ccc(Cl)cc2Cl)c1-c1ccc(Cl)cc1 | –
4 | 93.4 | – | CC(C)(C)c1nnc(-c2nn(-c3ccc(Cl)cc3Cl)c(-c3ccc(Cl)cc3)c2C(=O)N2CCCC2)o1 | –
5 | 1.46 | 374 | CC(C)(C)c1nnc(-c2nn(-c3ccc(Cl)cc3Cl)c(-c3ccc(Br)cc3)c2C(=O)Nc2ccccn2)o1 | 256
6 | 3.27 | – | CC(C)(C)c1nnc(-c2nn(-c3ccc(Cl)cc3Cl)c(-c3ccc(Cl)cc3)c2C(=O)NC2CC2)o1 | –
7 | 5.72 | – | CCCNC(=O)c1c(-c2nnc(C(C)(C)C)o2)nn(-c2ccc(Cl)cc2Cl)c1-c1ccc(Cl)cc1 | –
8 | 1.66 | 738 | CC(C)(C)c1nnc(-c2nn(-c3ccc(Cl)cc3Cl)c(-c3ccc(Cl)cc3)c2C(=O)Nc2ccccc2)o1 | 445
9 | 17.2 | – | CC(C)(C)c1nnc(-c2nn(-c3ccc(Cl)cc3Cl)c(-c3ccc(Cl)cc3)c2C(=O)NN2CCCCC2)o1 | –
10 | 13.4 | – | CN(C)C(=O)c1c(-c2nnc(C(C)(C)C)o2)nn(-c2ccc(Cl)cc2Cl)c1-c1ccc(Cl)cc1 | –

Further lines, the compound ahead of its results:

Row | SMILES | IC50 (Cannabinoid receptor 1) [nM] | IC50 (Cannabinoid receptor 2) [nM] | Ratio IC50 (CHO-K1)
11 | CC(C)(C)c1nnc(-c2nn(-c3ccc(Cl)cc3Cl)c(-c3ccc(Cl)cc3)c2C(N)=O)o1 | 23.8 | – | –
12 | CCNC(=O)c1c(-c2nnc(C(C)(C)C)o2)nn(-c2ccc(Cl)cc2Cl)c1-c1ccc(Cl)cc1 | 12.7 | – | –
13 | CC(C)(C)c1nnc(-c2nn(-c3ccc(Cl)cc3Cl)c(-c3ccc(Cl)cc3)c2C(=O)Nc2ccccn2)o1 | 1.47 | 636 | 433
14 | CC(C)(C)c1nnc(-c2nn(-c3ccc(Cl)cc3Cl)c(-c3ccc(Br)cc3)c2C(=O)Nc2ccccc2)o1 | 1.35 | 386 | 286
15 | CNC(=O)c1c(-c2nnc(C(C)(C)C)o2)nn(-c2ccc(Cl)cc2Cl)c1-c1ccc(Cl)cc1 | 18.3 | – | –
16 | CC(C)(C)c1nnc(-c2nn(-c3ccc(Cl)cc3Cl)c(-c3ccc(Cl)cc3)c2C(=O)NC2CCCC2)o1 | 7.25 | – | –
17 | O=C(Nc1ccccc1)c1c(-c2nnc(C3(c4ccc(Cl)cc4)CC3)o2)nn(-c2ccc(Cl)cc2Cl)c1-c1ccc(Br)cc1 | 1.96 | > 10000 | > 5100
18 | CCCCNC(=O)c1c(-c2nnc(C(C)(C)C)o2)nn(-c2ccc(Cl)cc2Cl)c1-c1ccc(Cl)cc1 | 17.8 | – | –
19 | CC(=O)CNC(=O)c1c(-c2nnc(C(C)(C)C)o2)nn(-c2ccc(Cl)cc2Cl)c1-c1ccc(Cl)cc1 | 3.51 | – | –
